The values below come from ChEMBL document CHEMBL4706708, “Improving the solubility of anti-proliferative thieno[2,3-b]quinoline-2-carboxamides” (Bioorg Med Chem, 2021).

The subject of data set [1] is HCT-116. The experiment in a line: Antiproliferative activity against human HCT-116 cells assessed as cell growth at 1 uM measured after 3 days by [3H]-thymidine incorporation assay relative to control. The format is functional. Particulars: HCT-116, 72 h, time 3 day, read-out: Activity. Summed up:
(§1)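 HCT116 and MDA-MB-231 cells from ATCC, seeded at 3000 cells/well, exposed to inhibitor for three days; 0.04 µCi 3H-thymidine added per well 5 h before harvest onto glass fibre filters, incorporation counted by scintillation and expressed relative to untreated controls. Triplicate wells, at least two independent experiments. Single-point screen at 1 µM; IC50 determined from varying concentrations.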
(Uptake of a labelled nucleoside into DNA is a usual measure of proliferation.)

The test system of data set [2] is MDA-MB-231. The experiment in a line: Antiproliferative activity against human MDA-MB-231 cells assessed as cell growth at 1 uM measured after 3 days by [3H]-thymidine incorporation assay relative to control. Type of data set: functional. Particulars: MDA-MB-231, 72 h, time 3 day, read-out: Activity. An outline of the steps:
as §1

The nature of data set [3]: Thermodynamic solubility of compound in water measured after 15 mins RP-HPLC analysis. Type of data set: physicochemical. Conditions: read-out: Therm_solubility.

In brackets after ≈: the same amount, converted by molar mass.

Take `Cc1nc2sc(C(=O)Nc3ccncc3)c(N)c2cc1C(C)O` (configuration not stated): the growth at 1 µM in data set [1] was determined as 111%; in data set [2], 113%. The solubility thermodynamic at 0.25 h in data set [3] is 2.85 µg/mL (≈ 8.68 µM).

For the compound `COc1cccc(NC(=O)c2sc3nc4c(cc3c2N)CN(Cc2ccccc2)CC4)c1`, the growth at 1 µM was found to be 85.2% in data set [1] and 90.7% in data set [2]. Further, in data set [3], the solubility thermodynamic at 0.25 h came to 0.3 µg/mL (≈ 0.675 µM).

As to `COc1ccc(NC(=O)c2sc3nc(C)c(C(C)O)cc3c2N)cc1` (configuration not stated), the growth at 1 µM in data set [1] is 97.5%; in data set [2], 114%. In data set [3], the solubility thermodynamic at 0.25 h is 1.79 µg/mL (≈ 5.01 µM).

For `Nc1c(C(=O)Nc2ccccc2)sc2nc3c(cc12)COCC3`, the growth at 1 µM was found to be 91.5% in data set [1] and 98.9% in data set [2]. Moreover, the solubility thermodynamic at 0.25 h in data set [3] was 1.03 µg/mL (≈ 3.17 µM).

Regarding `Cc1nc2sc(C(=O)Nc3cncc4ccccc34)c(N)c2cc1C(C)O` (configuration not stated), the growth at 1 µM came out at 109% in data set [1] and 106% in data set [2].

Take `Nc1c(C(=O)Nc2cccc(Cl)c2)sc2nc3c(cc12)CN(Cc1ccccc1)CC3`: the growth at 1 µM is 89.9% in data set [1] and 80.5% in data set [2]. Moreover, the solubility thermodynamic at 0.25 h in data set [3] was found to be 0.213 µg/mL (≈ 0.474 µM).

Regarding `Nc1c(C(=O)Nc2ccc3c(c2)OCCO3)sc2nc3c(cc12)C(=O)CCC3`, the growth at 1 µM in data set [1] came out at 76.2%; in data set [2] it was 102%. The solubility thermodynamic at 0.25 h in data set [3] is 0.32 µg/mL (≈ 0.809 µM).

For `Nc1c(C(=O)Nc2ccnc3ccccc23)sc2nc3c(cc12)C(=O)CCC3`, the results for the growth at 1 µM in data set [1] and in data set [2] were 101% and 107%, respectively. The solubility thermodynamic at 0.25 h in data set [3] worked out at 0.64 µg/mL (≈ 1.65 µM).

Turning to `CC(=O)c1cc2c(N)c(C(=O)Nc3cccc(F)c3C)sc2nc1C`, the values for the growth at 1 µM in data set [1] and in data set [2] were 103% and 114%, respectively. The solubility thermodynamic at 0.25 h in data set [3] was 0.35 µg/mL (≈ 0.979 µM).

For the compound `CC(=O)c1cc2c(N)c(C(=O)Nc3ccccn3)sc2nc1C`, the growth at 1 µM in data set [1] amounted to 91.7%; in data set [2] it was 92.9%. Also, the solubility thermodynamic at 0.25 h in data set [3] turned out to be 0.45 µg/mL (≈ 1.38 µM).

With `CC(=O)c1cc2c(N)c(C(=O)Nc3ccccc3Cl)sc2nc1C`, the growth at 1 µM is 87.3% in data set [1] and 99.6% in data set [2]. Also, the solubility thermodynamic at 0.25 h in data set [3] came to 0.13 µg/mL (≈ 0.361 µM).

As to `CC(=O)c1cc2c(N)c(C(=O)Nc3cccc(C(F)(F)F)c3C)sc2nc1C`, the results for the growth at 1 µM in data set [1] and in data set [2] were 106% and 67.7%, respectively. Also, the solubility thermodynamic at 0.25 h in data set [3] came to 1.17 µg/mL (≈ 2.87 µM).

On to `Nc1c(C(=O)Nc2cccc3cccnc23)sc2nc3c(cc12)CN(Cc1ccccc1)CC3`, for which the results for the growth at 1 µM in data set [1] and in data set [2] were 98.2% and 104%, respectively. The solubility thermodynamic at 0.25 h in data set [3] came to 1.17 µg/mL (≈ 2.51 µM).

For `Nc1c(C(=O)Nc2cccc3ccncc23)sc2nc3c(cc12)C(=O)CCC3`, the growth at 1 µM in data set [1] came to 98.1%; in data set [2], 115%. Further, the solubility thermodynamic at 0.25 h in data set [3] was determined as 1.94 µg/mL (≈ 4.99 µM).

In the case of `Cc1nc2sc(C(=O)Nc3cccc4ncccc34)c(N)c2cc1C(C)O` (configuration not stated), the growth at 1 µM came out at 92% in data set [1] and 112% in data set [2]. In addition, the solubility thermodynamic at 0.25 h in data set [3] stood at 0.89 µg/mL (≈ 2.35 µM).

In the case of `CC(=O)c1cc2c(N)c(C(=O)Nc3cncc4ccccc34)sc2nc1C`, the growth at 1 µM is 96.2% in data set [1] and 105% in data set [2]. Besides, the solubility thermodynamic at 0.25 h in data set [3] turned out to be 0.09 µg/mL (≈ 0.239 µM).

`Cc1nc2sc(C(=O)Nc3ccc4c(c3)OCCO4)c(N)c2cc1C(C)O` (configuration not stated): the growth at 1 µM in data set [1] came to 94.9%; in data set [2] it was 105%. For the same compound, the solubility thermodynamic at 0.25 h in data set [3] turned out to be 0.27 µg/mL (≈ 0.7 µM).

Consider `Nc1c(C(=O)Nc2ccccc2Cl)sc2nc3c(cc12)CN(Cc1ccccc1)CC3`, for which the growth at 1 µM came out at 99.4% in data set [1] and 99.8% in data set [2]. Also, the solubility thermodynamic at 0.25 h in data set [3] turned out to be 1.06 µg/mL (≈ 2.36 µM).

In the case of `Nc1c(C(=O)Nc2cccc3ccccc23)sc2nc3c(cc12)COCC3`, the results for the growth at 1 µM in data set [1] and in data set [2] were 100% and 78.3%, respectively. Besides, in data set [3], the solubility thermodynamic at 0.25 h came to 4 µg/mL (≈ 10.7 µM).

For the compound `CC(=O)c1cc2c(N)c(C(=O)Nc3ccccc3)sc2nc1C`, the growth at 1 µM was found to be 109% in data set [1] and 120% in data set [2]. The solubility thermodynamic at 0.25 h in data set [3] is 3 µg/mL (≈ 9.22 µM).

With `COc1ccc(NC(=O)c2sc3nc(C)c(C(C)=O)cc3c2N)cc1`, the growth at 1 µM in data set [1] is 82.9%; in data set [2] it was 84.6%. Also, the solubility thermodynamic at 0.25 h in data set [3] was 0.13 µg/mL (≈ 0.366 µM).

Consider `Nc1c(C(=O)Nc2cncc3ccccc23)sc2nc3c(cc12)C(=O)CCC3`, for which the figures for the growth at 1 µM in data set [1] and in data set [2] were 97.8% and 111%, respectively. In addition, the solubility thermodynamic at 0.25 h in data set [3] came to 0.71 µg/mL (≈ 1.83 µM).

As to `CN1CCc2nc3sc(C(=O)Nc4cccc5ccccc45)c(N)c3cc2C1`, the growth at 1 µM in data set [1] turned out to be 93.5%; in data set [2], 89%. Further, in data set [3], the solubility thermodynamic at 0.25 h came to 2.17 µg/mL (≈ 5.59 µM).

For the compound `Cc1c(F)cccc1NC(=O)c1sc2nc3c(cc2c1N)CN(Cc1ccccc1)CC3`, the growth at 1 µM in data set [1] was 98.1%; in data set [2] it was 97.3%. The solubility thermodynamic at 0.25 h in data set [3] is 0.84 µg/mL (≈ 1.88 µM).

For the compound `CC(=O)c1cc2c(N)c(C(=O)Nc3ccc4c(c3)OCCO4)sc2nc1C`, the figures for the growth at 1 µM in data set [1] and in data set [2] were 104% and 103%, respectively. The solubility thermodynamic at 0.25 h in data set [3] was 0.19 µg/mL (≈ 0.496 µM).

For `CC(=O)c1cc2c(N)c(C(=O)Nc3cccc4ccncc34)sc2nc1C`, the values for the growth at 1 µM in data set [1] and in data set [2] were 108% and 101%, respectively. The solubility thermodynamic at 0.25 h in data set [3] worked out at 1.06 µg/mL (≈ 2.82 µM).

As for `Nc1c(C(=O)Nc2cccc3ccncc23)sc2nc3c(cc12)CN(Cc1ccccc1)CC3`, the growth at 1 µM in data set [1] was 103%; in data set [2], 108%. The solubility thermodynamic at 0.25 h in data set [3] came out at 2.79 µg/mL (≈ 5.99 µM).

Regarding `CC(=O)c1cc2c(N)c(C(=O)Nc3ccncc3)sc2nc1C`, the growth at 1 µM in data set [1] is 103%; in data set [2], 97.2%. The solubility thermodynamic at 0.25 h in data set [3] came out at 0.45 µg/mL (≈ 1.38 µM).

For the compound `Cc1nc2sc(C(=O)Nc3ccccc3)c(N)c2cc1C(C)O` (configuration not stated), the growth at 1 µM in data set [1] came out at 95.3%; in data set [2], 107%. For the same compound, in data set [3], the solubility thermodynamic at 0.25 h is 3.51 µg/mL (≈ 10.7 µM).

Turning to `Cc1nc2sc(C(=O)Nc3cccc4c3OCCO4)c(N)c2cc1C(C)O` (configuration not stated), the growth at 1 µM was found to be 58.4% in data set [1] and 62.3% in data set [2]. The solubility thermodynamic at 0.25 h in data set [3] was 3.06 µg/mL (≈ 7.94 µM).

As for `Nc1c(C(=O)Nc2cccc3cccnc23)sc2nc3c(cc12)C(=O)CCC3`, the growth at 1 µM in data set [1] turned out to be 101%; in data set [2], 99.2%. Moreover, the solubility thermodynamic at 0.25 h in data set [3] came out at 0.44 µg/mL (≈ 1.13 µM).

On to `Nc1c(C(=O)Nc2cccc3cnccc23)sc2nc3c(cc12)CN(Cc1ccccc1)CC3`, for which the growth at 1 µM in data set [1] was 110%; in data set [2], 108%. Also, the solubility thermodynamic at 0.25 h in data set [3] is 1.12 µg/mL (≈ 2.41 µM).

For `Nc1c(C(=O)Nc2cccc3ncccc23)sc2nc3c(cc12)C(=O)CCC3`, the growth at 1 µM was found to be 96.3% in data set [1] and 96.9% in data set [2]. Moreover, the solubility thermodynamic at 0.25 h in data set [3] is 0.41 µg/mL (≈ 1.06 µM).

In the case of `COc1cccc(NC(=O)c2sc3nc(C)c(C(C)=O)cc3c2N)c1C`, the growth at 1 µM in data set [1] worked out at 96.8%; in data set [2] it was 99.7%. Besides, the solubility thermodynamic at 0.25 h in data set [3] stood at 1.52 µg/mL (≈ 4.11 µM).

Consider `CN1CCc2nc3sc(C(=O)Nc4ccccc4)c(N)c3cc2C1`, for which the results for the growth at 1 µM in data set [1] and in data set [2] were 100% and 91.2%, respectively.

For `Cc1nc2sc(C(=O)Nc3cccc4cccnc34)c(N)c2cc1C(C)O` (configuration not stated), the growth at 1 µM was 110% in data set [1] and 102% in data set [2].

On to `CC(=O)c1cc2c(N)c(C(=O)Nc3cccc4cnccc34)sc2nc1C`, for which the growth at 1 µM in data set [1] turned out to be 111%; in data set [2] it was 99.8%.
